The values below come from ChEMBL document CHEMBL4819107, “Substituted N-(4-amino-2-chlorophenyl)-5-chloro-2-hydroxybenzamide analogues potently inhibit respiratory syncytial virus (RSV) replication and RSV infection-associated inflammatory responses” (Bioorg Med Chem, 2021).

The test system of data set [1] is Respiratory syncytial virus. The experiment in a line: Antiviral activity against RSV infected in human A549 cells assessed as reduction in viral titer at 10 uM incubated for 15 hrs by immunostaining analysis. The class given is functional. The gist of the method: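 RSV long strain (propagated in HEp-2, sucrose-gradient purified) infected A549 cells at MOI 1 for 2 h. Inoculum removed, then compound at 10 μM for 15 h. Progeny virus titred by immunostaining in HEp-2 cells with biotin-conjugated goat anti-RSV antibody. Log reduction = log10 mean titer of vehicle-treated cells minus log10 mean titer with compound.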

Data set [2] concerns A549. The experiment in a line: Cytotoxicity against human A549 cells assessed as cell death at 10 uM incubated for 15 hrs by LDH assay. It counts as cell-based. The note with it: a549, 15 h. The gist of the method: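 A549 cells seeded at 1.5 × 10^4 cells/well. After 24 h, medium replaced with medium containing 10 μM compound and 2% FBS. At 15 h, cell damage read by luminescent LDH release assay. DMSO vehicle control; three biological replicates.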

For data set [3], the system named is A549. The experiment in a line: Antiinflammatory activity against in human A549 cells transfected with PRDIII-I-Luc and IRF-3-Luc assessed as reduction in RSV-induced IRF3 activation at 10 uM incubated for 15 hrs by luciferase reporter gene assay. It counts as functional, cell-based. The gist of the method: (§1)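 A549 cells transfected in triplicate with luciferase plasmids, either NF-κB-Luc or IRF-3-site reporters. At 20 h post-transfection, infected with RSV (MOI 1). Virus removed at 2 h, then 10 μM compound added for 15 h. Cells then harvested and lysed for luciferase activity.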
For orientation: A reporter such as luciferase makes a cellular process visible.

The test system of data set [4] is A549. Description: Antiinflammatory activity against in human A549 cells transfected with NF-kappaB-Luc assessed as reduction in RSV-induced NF-kappaB activation at 10 uM incubated for 15 hrs by luciferase reporter gene assay. The class given is functional, cell-based. The gist of the method:
as §1

In data set [5] the test system is A549. Description: Antiinflammatory activity against in human A549 cells assessed as reduction in RSV-induced IRF3 mRNA expression at 10 uM incubated for 4 hrs by qRT-PCR analysis. The class given is functional, cell-based. A general note: In qPCR the cycle at which signal appears reflects the starting amount.
In data set [6] the test system is A549. The experiment in a line: Antiinflammatory activity against in human A549 cells assessed as reduction in RSV-induced NF-kappaB mRNA expression at 10 uM incubated for 4 hrs by qRT-PCR analysis. It counts as functional, cell-based.
The subject of data set [7] is Respiratory syncytial virus. Description: Antiviral activity against RSV infected in human A549 cells assessed as reduction in viral titer at 7.5 uM incubated for 15 hrs by immunostaining analysis. It counts as functional. The gist of the method: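 Dose-response: A549 cells infected with RSV long strain at MOI 1, then treated with a range of compound concentrations for 15 h. Total virus harvested and titred by immunostaining in HEp-2 cells with biotin-conjugated goat anti-RSV antibody. Reduction expressed as log decrease in titer relative to vehicle (DMSO) control.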

Data set [8] relates to Respiratory syncytial virus. Description: Antiviral activity against RSV infected in human A549 cells assessed as reduction in viral RNA at 10 uM measured upto 24 hrs by qRT-PCR analysis. The note with it: time hrs <=24. The class given is functional, organism-based. The gist of the method: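 A549 cells infected with RSV (MOI 1), then given 10 μM compound. RSV genome copies in cells quantified by RT-qPCR at 6, 15 and 24 h post-treatment. A fusion inhibitor served as a reference control.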

For data set [9], the system named is Respiratory syncytial virus. The experiment in a line: Antiviral activity against RSV infected in human A549 cells assessed as reduction in viral phosphoprotein at 10 uM incubated for 15 hrs by Western blot analysis. The class given is functional, organism-based. The gist of the method:
(§2)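 A549 cells infected with RSV (MOI 1) and treated with 10 μM compound for 15 h. Viral proteins detected by western blot of lysates using anti-RSV or anti-F antibodies, with β-actin as loading control. Membranes blocked in 5% milk in TBS-Tween 20.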

Data set [10] deals with Respiratory syncytial virus. Description: Antiviral activity against RSV infected in human A549 cells assessed as reduction in viral matrix protein at 10 uM incubated for 15 hrs by Western blot analysis. It counts as functional, organism-based. The gist of the method: as §2
A general note: Immunoblotting shows a protein as a band on a membrane.

For data set [11], the system named is Respiratory syncytial virus. Description: Antiviral activity against RSV infected in human A549 cells assessed as reduction in viral N protein at 10 uM incubated for 15 hrs by Western blot analysis. The class given is functional, organism-based. The gist of the method: as §2
Data set [12] deals with T1, Nuclear factor NF-kappa-B complex (Homo sapiens) (UniProt Q00653+P19838+Q04206). The experiment in a line: Inhibition of NF-kappaB in human A549 cells assessed as reduction in p65 Ser536 phosphorylation at 10 uM measured after 4 hrs by Western blot analysis. The class given is cell-based. The gist of the method:
(§3)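 A549 cells infected or mock-infected with RSV (MOI 5), then treated with 10 μM compound for 4 h. Nuclear extracts (or total lysates) prepared, resolved by SDS-PAGE, transferred to PVDF, and probed by western blot. β-actin as loading control.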

The target of data set [13] is T1, Nuclear factor NF-kappa-B complex (Homo sapiens). The experiment in a line: Inhibition of NF-kappaB in human A549 cells assessed as reduction in p65 nuclear translocation at 10 uM measured after 4 hrs by Western blot analysis. The class given is cell-based. The gist of the method:
as §3

The target is the same in data set [14]. Description: Inhibition of NF-kappaB in human A549 cells assessed as reduction in p65 Ser276 phosphorylation at 10 uM measured after 4 hrs by Western blot analysis. The class given is cell-based. The gist of the method:
as §3

The target is the same in data set [15]. Description: Inhibition of NF-kappaB in human A549 cells assessed as reduction in p65 Ser536 phosphorylation at 10 uM measured after 15 hrs by Western blot analysis. The class given is cell-based. The gist of the method: (§4)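 A549 cells infected or mock-infected with RSV (MOI 1), then treated with 10 μM compound for 15 h. Nuclear extracts prepared and analysed by western blot after SDS-PAGE and PVDF transfer. β-actin as loading control.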

Data set [16] shares this target. Description: Inhibition of NF-kappaB in human A549 cells assessed as reduction in p65 nuclear translocation at 10 uM measured after 15 hrs by Western blot analysis. The class given is cell-based. The gist of the method:
as §4

Data set [17] has the same target. Description: Inhibition of NF-kappaB in human A549 cells assessed as reduction in p65 Ser276 phosphorylation at 10 uM measured after 15 hrs by Western blot analysis. The class given is cell-based. The gist of the method: as §4
In data set [18] the target is T2, Interferon regulatory factor 3 (Homo sapiens) (UniProt Q14653).
T2 sequence (whole entry): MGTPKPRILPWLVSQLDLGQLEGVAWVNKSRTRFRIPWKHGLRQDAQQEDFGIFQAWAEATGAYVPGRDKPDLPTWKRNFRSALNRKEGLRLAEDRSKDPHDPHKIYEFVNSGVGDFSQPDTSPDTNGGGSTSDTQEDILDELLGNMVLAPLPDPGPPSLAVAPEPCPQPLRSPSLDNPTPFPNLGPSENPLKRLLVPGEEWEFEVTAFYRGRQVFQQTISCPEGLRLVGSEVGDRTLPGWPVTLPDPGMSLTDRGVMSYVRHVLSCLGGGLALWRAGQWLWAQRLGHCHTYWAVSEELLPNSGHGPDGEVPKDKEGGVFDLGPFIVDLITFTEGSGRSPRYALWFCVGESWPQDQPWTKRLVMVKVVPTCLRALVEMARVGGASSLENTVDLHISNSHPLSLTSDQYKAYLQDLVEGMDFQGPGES
The experiment in a line: Inhibition of poly I:C-induced IRF3 (unknown origin) transfected in human HEK293 cells co-transfected with IRF3-Luc gene incubated for 4 hrs by luciferase reporter gene. The class given is cell-based. The gist of the method:
(§5)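 HEK-293 cells transiently transfected with IRF-3 or NF-κB luciferase reporter. At 15 h post-transfection, cells transfected with Poly I:C in the presence of compound. Luciferase activity then measured.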

The target of data set [19] is T1, Nuclear factor NF-kappa-B complex (Homo sapiens). The experiment in a line: Inhibition of poly I:C-induced NF-kappaB (unknown origin) transfected in human HEK293 cells co-transfected with NF-kappaB-Luc gene incubated for 4 hrs by luciferase reporter gene. It counts as cell-based. The gist of the method: as §5
Data set [20] has as its system A549. Description: Cytotoxicity against human A549 cells assessed as reduction in cell viability incubated for 15 hrs by trypan blue assay. The note with it: a549, 15 h.
Data set [21] concerns the target Interferon regulatory factor 3 (Homo sapiens) (UniProt Q14653). Description: Inhibition of IRF3 in RSV-infected human A549 cells assessed as reduction in IRF3 nuclear translocation at 10 uM measured upto 15 hrs by Western blot analysis. Conditions: time hrs <=15.
Data set [22] has the same target. Description: Inhibition of IRF3 in RSV-infected human A549 cells assessed as reduction in IRF3 Ser396 phosphorylation at 10 uM measured upto 15 hrs by Western blot analysis. Conditions: time hrs <=15.

SMILES strings stand for the structures. Calls of active or inactive are those of the source. The calls are words filed in the database; no cut-off is given here.

A word on the CC50: it is the concentration giving 50% cytotoxicity.

T1 sequence (P19838 whole entry, looked up): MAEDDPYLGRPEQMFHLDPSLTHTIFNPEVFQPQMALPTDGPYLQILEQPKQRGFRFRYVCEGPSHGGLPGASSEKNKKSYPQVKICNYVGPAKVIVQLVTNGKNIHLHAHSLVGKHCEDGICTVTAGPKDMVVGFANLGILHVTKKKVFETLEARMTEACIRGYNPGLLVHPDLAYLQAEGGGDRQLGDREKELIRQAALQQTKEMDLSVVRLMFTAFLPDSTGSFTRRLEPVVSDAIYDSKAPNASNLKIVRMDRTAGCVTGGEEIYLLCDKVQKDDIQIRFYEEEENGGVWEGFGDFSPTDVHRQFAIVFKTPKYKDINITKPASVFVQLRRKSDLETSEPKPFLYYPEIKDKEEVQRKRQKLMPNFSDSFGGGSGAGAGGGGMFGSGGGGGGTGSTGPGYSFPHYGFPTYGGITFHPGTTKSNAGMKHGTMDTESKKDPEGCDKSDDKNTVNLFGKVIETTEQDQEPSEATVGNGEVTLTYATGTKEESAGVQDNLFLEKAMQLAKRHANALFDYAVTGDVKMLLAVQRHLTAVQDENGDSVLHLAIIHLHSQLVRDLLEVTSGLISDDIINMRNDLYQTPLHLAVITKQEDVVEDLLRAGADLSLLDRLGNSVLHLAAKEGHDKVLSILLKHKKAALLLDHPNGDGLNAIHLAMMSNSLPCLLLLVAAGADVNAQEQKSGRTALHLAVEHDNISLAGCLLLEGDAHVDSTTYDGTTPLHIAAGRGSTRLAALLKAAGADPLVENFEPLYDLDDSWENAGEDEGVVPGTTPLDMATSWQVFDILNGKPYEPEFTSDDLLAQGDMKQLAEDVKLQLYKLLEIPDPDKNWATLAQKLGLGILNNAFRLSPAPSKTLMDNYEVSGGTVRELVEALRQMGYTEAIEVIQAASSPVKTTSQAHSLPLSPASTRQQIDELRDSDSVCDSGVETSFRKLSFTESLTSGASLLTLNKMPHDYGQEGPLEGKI
T1 sequence (Q00653 whole entry, looked up): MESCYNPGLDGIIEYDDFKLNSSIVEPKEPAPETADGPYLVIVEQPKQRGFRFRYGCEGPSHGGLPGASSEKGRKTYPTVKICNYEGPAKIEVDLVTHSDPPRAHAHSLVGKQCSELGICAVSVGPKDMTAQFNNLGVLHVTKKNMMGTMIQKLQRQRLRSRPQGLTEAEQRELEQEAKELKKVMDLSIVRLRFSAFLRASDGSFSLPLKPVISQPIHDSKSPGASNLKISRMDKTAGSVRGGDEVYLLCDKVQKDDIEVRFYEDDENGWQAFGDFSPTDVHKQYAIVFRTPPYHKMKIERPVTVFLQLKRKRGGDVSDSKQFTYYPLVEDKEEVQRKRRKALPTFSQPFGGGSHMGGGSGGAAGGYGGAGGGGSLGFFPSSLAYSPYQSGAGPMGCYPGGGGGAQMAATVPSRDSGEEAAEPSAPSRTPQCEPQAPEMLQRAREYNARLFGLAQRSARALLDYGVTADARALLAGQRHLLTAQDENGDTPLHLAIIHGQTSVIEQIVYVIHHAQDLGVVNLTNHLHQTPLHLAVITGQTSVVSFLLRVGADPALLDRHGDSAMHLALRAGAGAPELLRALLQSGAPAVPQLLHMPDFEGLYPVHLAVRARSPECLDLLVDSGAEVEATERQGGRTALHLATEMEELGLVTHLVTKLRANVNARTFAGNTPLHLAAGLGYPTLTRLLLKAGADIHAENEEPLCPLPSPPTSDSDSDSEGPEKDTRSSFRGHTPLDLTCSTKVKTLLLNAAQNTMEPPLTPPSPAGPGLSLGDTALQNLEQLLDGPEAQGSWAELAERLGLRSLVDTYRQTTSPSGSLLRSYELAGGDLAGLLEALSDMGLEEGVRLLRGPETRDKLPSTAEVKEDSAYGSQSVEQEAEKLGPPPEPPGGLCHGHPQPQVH
T1 sequence (Q04206 whole entry, looked up): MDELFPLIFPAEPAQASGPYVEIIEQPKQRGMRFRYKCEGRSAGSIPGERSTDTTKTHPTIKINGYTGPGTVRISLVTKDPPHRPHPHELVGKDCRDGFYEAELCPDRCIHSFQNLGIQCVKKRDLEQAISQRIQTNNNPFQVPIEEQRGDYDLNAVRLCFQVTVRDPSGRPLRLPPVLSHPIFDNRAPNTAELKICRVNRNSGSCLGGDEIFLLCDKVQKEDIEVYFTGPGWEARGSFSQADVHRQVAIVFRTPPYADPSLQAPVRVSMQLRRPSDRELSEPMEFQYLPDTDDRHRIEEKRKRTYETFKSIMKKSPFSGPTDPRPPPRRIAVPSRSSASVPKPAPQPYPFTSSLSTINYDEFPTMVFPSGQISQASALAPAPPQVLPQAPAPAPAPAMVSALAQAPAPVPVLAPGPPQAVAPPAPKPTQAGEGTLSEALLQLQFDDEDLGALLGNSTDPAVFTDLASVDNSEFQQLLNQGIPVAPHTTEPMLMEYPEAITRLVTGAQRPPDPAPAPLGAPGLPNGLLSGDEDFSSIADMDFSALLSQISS

For the compound `O=C(Nc1ccc([N+](=O)[O-])cc1Cl)c1cc(Cl)ccc1O` [NICLOSAMIDE], the “log(activity)” value in [1] is 1.47. Besides, in the data set with A549 [2], the Activity amounted to 24%.
As for `O=C(Nc1ccc(NCc2ccco2)cc1Cl)c1cc(Cl)ccc1O`, the “log(activity)” value in [1] came to 2.13; in data set [7], 1.22. The inhibition result (with A549 [3]; in the data set on A549 [4]; with A549 [5]; with A549 [6]; in data set [8]; in data set [9]) was “Active” each time. Further, the inhibition entry in data set [10], in [11], in data set [12], in [13], in [15] and in data set [16] was “Active” each time. The inhibition result in data set [17], in [18], in [19], in data set [21] and in data set [22] was “Active” each time. Besides, the inhibition result in data set [14] was “inactive”. Also, in the data set with A549 [20], the half-maximal cytotoxic concentration (CC50) amounted to 76.3 µM.
